# High-throughput results (PubChem BioAssay)
# An excerpt weighted towards active compounds, which were near 1.1% of everything screened.
# SR-BI uptake up: activators of SR-BI mediated DiI-HDL uptake, primary screen, ldlA[mSR-BI] CHO cells, DiI fluorescence; hit rate 0.096% among 320,000; activation, % at 12.5 µM; 3 h; 100 = double the neutral-control signal; AID 504775, 2011;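 active means mean replicate activation of at least 60% and every replicate at or above 60%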;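 further: 0% = median plate neutral-control signal and 100% = twice that signal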
#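 Test system: SR-BI-overexpressing, LDLR-lacking CHO cells; Medium: Ham's F12 with 0.5% BSA, HEPES 25 mM, pH 7.4; Schedule: 3 h, 37 °C; Technique: bottom-read fluorescence, 550/595 nm.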
# SR-BI HDL uptake: inhibitors of SR-BI mediated HDL lipid uptake, primary screen, ldlA[mSR-BI] cells, fluorescence, single point. Scavenger receptor class B member 1 (Mus musculus), Q61009. ldlA[mSR-BI] CHO cells, DiI-HDL uptake fluorescence, 3 h. inhibition, % at 12.5 µM. hit rate 0.96% among 320,000;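 active means mean replicate inhibition of at least 70% and a set share of replicates each scoring 70 or more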;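 further: 0% = median of neutral control wells and 100% = median of positive control wells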
# GSK3beta inhib: human GSK3beta kinase inhibitors, primary screen, biochemical, cell-free homogeneous, HTS | GST-GSK3beta kinase, ADP-Glo luminescence, 60 min; hits give low values | activity score (negative = inhibition), % at 10 µM | hit rate 0.038% among 300,000;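 active means more than half of replicate wells score below -50%, meaning over 50% inhibition versus plate controls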;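 further: 0% = median DMSO wells and -100% = median GW8510 positive control wells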
# Target sequence (P49841 whole entry, looked up): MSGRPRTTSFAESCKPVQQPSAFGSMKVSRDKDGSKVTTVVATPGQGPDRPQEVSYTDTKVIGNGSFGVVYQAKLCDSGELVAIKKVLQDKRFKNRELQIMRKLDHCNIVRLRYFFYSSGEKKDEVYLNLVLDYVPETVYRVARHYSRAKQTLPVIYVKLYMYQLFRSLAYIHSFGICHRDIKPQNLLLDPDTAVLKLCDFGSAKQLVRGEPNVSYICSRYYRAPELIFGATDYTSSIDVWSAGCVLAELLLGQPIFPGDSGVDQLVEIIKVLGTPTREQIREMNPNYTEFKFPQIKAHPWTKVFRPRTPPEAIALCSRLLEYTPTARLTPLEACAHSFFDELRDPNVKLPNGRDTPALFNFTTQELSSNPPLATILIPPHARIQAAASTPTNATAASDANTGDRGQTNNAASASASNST
#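 Assay system: GST-fused GSK3beta enzyme, cell-free / Medium: Tris pH 7.5 buffer with MgCl2, DTT, BSA, heparin / Also added: peptide substrate plus 25 µM ATP (final) / Compound: 10 µM single point / Timing: kinase reaction with compound 60 min at room temperature / Detection: ADP-Glo luminescence / Benchmarks: DMSO neutral wells and GW8510 at 20 µM as positive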
# GSK3 alpha inh: blockers of GSK3A enzyme activity – biochemical, luminescence, cell-free homogeneous, HTS, primary screen. hit rate 0.1% among 320,000. GSK-3 alpha kinase, ADP-Glo luminescence, 60 min. inhibition, % at 10 µM. Glycogen synthase kinase-3 alpha (Homo sapiens), P49840;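 active means more than half of replicates show inhibition above 20%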;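 further: GST-tagged GSK-3 alpha with peptide substrate and 25 µM ATP; 0% = DMSO neutral wells and 100% = GW8510 positive control wells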
# CDK5 p35 inh: inhibitors of human CDK5/p35 kinase, primary screen, biochemical, single concentration; Cyclin-dependent kinase 5 (Homo sapiens) + Cyclin-dependent kinase 5 activator 1 (Homo …; Recombinant CDK5/p35, ADP-Glo luminescence, 60 min; inhibition, % at 10 µM; hit rate 0.01% among 330,000; AID 488839, 2010;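 active means highest replicate inhibition of at least 50% and at least 75% of replicates reaching 50%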;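 further: plate controls were DMSO neutral control for no effect and GW8510 at 10 µM for full effect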
# * marks the source's active call; other numbers are inactive results; . = no result shown.
SMILES,SR-BI uptake up,SR-BI HDL uptake,GSK3beta inhib,GSK3 alpha inh,CDK5 p35 inh
CCOc1ccc(-c2c(C(=O)N/N=C/c3sccc3C)nnn2-c2nonc2N)cc1,-87,87*,1,1,0
Cc1ccc(OCCOCCN(C)C)c(Cl)c1,64*,-64,-13,-3,0
CC(Oc1ccc(Cl)cc1Cl)C(=O)Nc1ccc2oc(-c3ccncc3)nc2c1 (configuration not stated),-78,78*,1,-4,0
Cc1nc(NC(=O)CSc2nnc(N)s2)c(Cl)cc1Cl,7,-7,2,1,3
CCCCn1c(N)c(N(CC(C)C)C(=O)c2ccc(S(=O)(=O)N3CCCCC3)cc2)c(=O)[nH]c1=O,39,-39,2,0,1
CN(CC(=O)Nc1ccc(F)cc1)C(=O)C1CCCC1,18,-18,.,-2,2
COc1ccc(/C=C/c2c(-c3ccc(OC)cc3)oc3ccccc23)cc1,-78,78*,-2,-2,-10
CCOc1ccccc1NC(=O)Nc1ccon1,-18,18,3,3,1
COc1ccc(/C=C/C(=O)Nc2cccc(N3CCOCC3)c2)cc1OC,-76,76*,-5,-2,-2
CCc1noc(C)c1C(=O)N1CCN(S(=O)(=O)c2cccs2)CC1,-6,6,1,-1,0
O=C(CN1CCN(c2ccccn2)CC1)Nc1ccc(F)cc1F,5,-5,-2,-2,1
O=C(Nc1ccccc1)C1=C(O)CC(c2ccco2)CC1=Nc1ccccc1 (configuration not stated),-49,49,-2,-3,1
COC(=O)c1cc(NC(=O)c2cc(-c3ccc(C(F)(F)F)cc3)oc2C(F)(F)F)ccc1N1CCOCC1,-81,81*,0,-2,1
C/C(=N\Nc1cc(C)nc(NCc2ccccc2)n1)c1ccc([N+](=O)[O-])cc1,-86,86*,-4,0,0
Cc1ccc(S(=O)(=O)N2CCOC2CNC(=O)C(=O)NCCN(C)C)cc1 (configuration not stated),-7,7,0,-1,0
N#Cc1sc2nc(N3CCCCC3)c3c(c2c1N)CCCC3,-74,74*,-2,1,0
COc1ccccc1N=Cc1c(C)[nH]n(-c2ccc(C)cc2C)c1=O,-38,38,-5,-1,1
CC[C@H]1C=C[C@@H](C(C(=O)OC)C(=O)OC)CN1C(C)=O,-8,8,.,.,1
CN(CC(=O)Nc1ccc(Cl)c(Cl)c1)C(=O)C1CCC1,7,-7,.,0,1
COc1ccc(C(=O)Nc2oc(-c3ccccc3)c(-c3ccccc3)c2C#N)cc1,-83,83*,-7,0,-1
COc1cc([N+](=O)[O-])ccc1NC(=O)Nc1nc2c(s1)CCCC2,-72,72*,1,1,1
CC1CCN(c2nnc(-c3ccccc3)c3ccccc23)CC1,-84,84*,-2,-2,-1
O=C(COC(=O)/C=C/c1cccc(Cl)c1)NCCc1ccc(Cl)cc1Cl,83*,-83,1,-3,1
O=C(N/N=C/c1cc([N+](=O)[O-])ccc1N1CCCCCC1)c1ccccn1,-80,80*,-2,-1,-1
C/C(=N\NC(=O)c1cccc(N/N=C(\C)c2ccco2)c1)c1ccco1,-21,21,1,.,-1
SMILES,SR-BI uptake up,SR-BI HDL uptake,GSK3beta inhib,GSK3 alpha inh,CDK5 p35 inh
O=C(Nc1ccccc1Oc1ccccc1)c1cccs1,5,-5,0,0,0
Cc1cccc(NC(=O)C2CCN(S(=O)(=O)c3cccc4nonc34)CC2)c1,.,.,.,0,0
COc1ccc(NC(=O)c2cc3ccccc3cc2O)cc1,-33,33,-2,-2,0
O=C(COc1ccc2c(c1)CCC2)NCc1ccc(Cl)cc1,-5,5,-9,-2,-7
NC(=O)c1ccccc1NC(=O)CN1CCCCCC1,11,-11,1,-4,1
COc1ccc(CNC(=O)C2CCC(CNS(=O)(=O)c3ccc(C)cc3)CC2)cc1 (configuration not stated),-21,21,1,1,0
O=C(COC(=O)c1cc([N+](=O)[O-])ccc1N1CCOCC1)Nc1cc(F)ccc1F,-85,85*,.,-1,0
COc1ccc(-c2cc(C(=O)N/N=C/c3ccc4c(c3)OCO4)c3ccccc3n2)c(OC)c1,-47,47,2,1,1
N#C/C(=C(/O)c1ccc(C(=O)c2ccccc2)cc1)c1nc2ccccc2[nH]1,243*,-243,-4,-1,1
COc1ccccc1/C=N/NC(=O)c1cccc(NC(=O)c2ccccc2C)c1,-75,75*,-2,2,1
COc1ccc(N2CCN(C(=O)Cn3nnc(-c4ccccc4N)n3)CC2)cc1,-83,83*,-25,0,-2
O=C(c1ccc(S(=O)(=O)Nc2ccccc2F)cc1)N1CCCC1,13,-13,.,.,0
Cc1ccccc1OCCSc1nnc(-c2cccnc2)n1N,5,-5,0,-1,1
COc1ccc(C(=O)Nc2ccc(C(=O)N3CCC(C)CC3)cc2)cc1OC,-39,39,0,-1,-2
CCN1CCN(c2ccc(S(=O)(=O)N3CCCCC3)cc2NC(=O)/C=C/c2cc(OC)ccc2OC)CC1,14,-14,1,6,2
Cc1cc(C)c(NC(=O)CSc2nc3ccc(N4C(=O)c5ccccc5C4=O)cc3s2)c(C)c1,-74,74*,4,-1,2
CCCn1c(N/N=C(C)\C=C\c2ccccc2)nc2c1c(=O)[nH]c(=O)n2C,.,.,0,-2,.
CC(=O)NC(=S)Nc1ccc(NC(=S)NC(=O)/C=C/c2ccco2)cc1,-42,42,4,-1,1
COc1ccccc1OCC(=O)Nc1nc(-c2ccc(S(=O)(=O)N3CCOCC3)cc2)cs1,-73,73*,-2,2,0
CC(C)(C)c1nnc(N/N=C/c2cc(Br)ccc2O)n(N)c1=O,-115,115*,3,-2,1
Cc1cc(C)nc(SCc2ccc(C(=O)N/N=C/C3CCCCC3)cc2)n1,-5,5,-1,1,-1
Cc1cccc(C)c1OCC(=O)Nc1oc(-c2ccccc2)c(-c2ccccc2)c1C#N,-82,82*,4,-2,1
Cc1c(NC(=O)c2cc(-c3ccccc3)nc3ccccc23)c(=O)n(-c2ccccc2)n1C,-77,77*,.,2,-1
